Results: the RNAGym collection of RNA variant scans (doi:10.1126/science.aae0568)
Variants at the floor of the assay were thinned out.

B1: tRNA (parent)
chain: GUUCCGUUGGCGUAAUGGUAACGCGUCUCCCUCCUAAGGAGAAGACUGCGGGUUCGAGUCCCGUACGGAACG

Variants of: B1
Assay: yeast fitness relative to wild type (ratio to wild type); higher = fitter; tRNA-Arg(CCU), competitive growth, 37 C, YPD
Procedure, shortened: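 A pool of Saccharomyces cerevisiae strains, each with a tRNA-Arg(CCU) gene variant at the native genomic locus, was competed in YPD at 37°C for 24 hours across six parallel replicates. The variants had been chemically synthesised at a 3% per-site mutation rate over 69 sites, and gene amplicons before and after competition were read by 100-nucleotide paired-end sequencing. Darwinian fitness relative to wild type rested on changes in genotype frequencies. Genotypes required ≥ 100 starting reads, and estimates < 0.5 were set to 0.5.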
GUACCGUAGGCGUAAUGGUAACGCGUGUCCCUCCUAAGGAGAAGACUGCGGGUUCGAGUCCCGUACGGAACG showed a yeast fitness of no more than 0.5.
GUACCGGUGGCGUUAUGGUAACGCAUCUCCCUCCUAAGGACAAGAUUGCGGGUUCGAGUCCCGUACGGAACG gave a yeast fitness of no more than 0.5.
GUACCGUUGGCGUAACGGUCACGCGUCUCCCUCCUAAGGAGAAGACUGCGGGUUCGAGUCCCGUACGGAACG showed a yeast fitness of no more than 0.5.
For GUCCCGUUGGCGUAAUGGUGACGCGUCUCCCUUCUAAGGGGAAGACUGCGGGUUCGAGUCCGGUACGGAUCG, the yeast fitness was no more than 0.5.
GUACCGUUGGCGUAAUGGUAACGCGUCUCCCUCCUAAGGAGAAGACUGCGGGCUCGAGUCCCGUACGGAACG gave a yeast fitness of 0.668.
For GUCCCGUUGGCGUGAUGGUAAAGCGUGUCCCUCCUAAGCAGAAGACUGCGGGUUCGAGUCCGGUACGGAACG, the yeast fitness was no more than 0.5.
In the case of GUACCGUUGGCGUAAUGGUAACGCGUCUCCCUCCCAAGGAGAAGACUGCGGGUUCGCGUCCCGUACGGAACG, the yeast fitness is reported as no more than 0.5.
For GUACCGUUGGCGUAAUGGAAACGCGUCUCCCUCCUAAGGAGUACACUGCGGGUACGAGUCCCGUACGGAACG, the yeast fitness was no more than 0.5.
Variant GUACCGUUGGCGUAAUGGAAACGCGUCUCCCUUCUAAGGAGAAGACUGCGGCUUCGAGUCCCGUGCGGAACG has a yeast fitness of no more than 0.5.
With GUACCGGUGGCGUAAUGGUAACGCGUCUCCCUCCUAAGGAGAAGACUGCGGGUUCGAGUCCCGUACGGAACG the yeast fitness was 0.734.
In the case of GUACCGUUGGCGUAAUGGCAACGCGUCUACCUCCUUAGGAGAAGACUGCGGGUUCGAGUCCCGUACGGAACG, the yeast fitness is reported as no more than 0.5.
Variant GUCCCGUUGGCGUAAUGGUCACCCGUCUCCCUCCUAAGGAGAAGACUGCGGGUUCGAGUCCCGUACGGAACG has a yeast fitness of no more than 0.5.
Work on GUCCCGUUGGCGUAGUGGUAACGCGUCUACCUCCUAAGGUGAAGACUGCGGGUUGGAGUCGCGUACGGAACG yielded a yeast fitness of no more than 0.5.
In the case of GUCCCGUUGGCGUAAUGGUGACGCGUCUCCCUCCUAAGGAGAAGACUGCGGGUUCGAGUCCCGUACGGAACG, the yeast fitness is reported as 0.917.
For GUCCCGUUGGCGUAAUGGUAGCGCGUCUGCCUCCUAAGGAGAAGACUGCGGGUUCGAGUCCCGUACGGAACG, the yeast fitness was no more than 0.5.
GUCCCGUUGGCGUAGUGGUAACGCGUCUCGCUCCUAAGGAGAAGACUGCGGGUUCAAGUCCCCUACAGAACG showed a yeast fitness of no more than 0.5.
Variant GUCCCGUUGGCGUAAUGGUAGCGCGUCUCACUGCUAAGGAGAAGACUGCGGGUUCGAGACCCGUAUGGAACG has a yeast fitness of no more than 0.5.
Work on GUACCGUUGGCGCAAUGGUAACGCGUCUCCCUCCUAAGGAGAAGACUGCGGGUUCGAGUCCCGUACGGUACG yielded a yeast fitness of 0.72.
For GUCCCGUUGGCGUGAUGGUAACGAGUCUCCCUCCUAAGGAGAAAACUGCGGGUUCGAGUCCCGUCCGGAACG, the yeast fitness was no more than 0.5.
With GUCCCGUUGGCGUACUGGUGACGCGUCUCCCUCCUAAGGAGAAGACUGCGGGUUCGAGUCCCGUACGGAACG the yeast fitness was no more than 0.5.
Work on GUACCGUAGGCGUAAUGGUAACGCGUCUCCGUCCUAAGGCGAAGACUGCGGGUUCGAGUCCCGUACGGAACG yielded a yeast fitness of 0.563.
GUCCCGUUGGCGUAAUGGUUACGCGUCUCCCUCCUAAGGAGAAGACUGCGGGUUCGAGUCCCGUACGGACCG showed a yeast fitness of 0.59.
In the case of GUACCGUUGGCGUAAUGGUAACGCGUCACCCUCCUAAGGAGAAGACUGCGGGUUCGAGUCCCGUACGGAACG, the yeast fitness is reported as 0.865.
GUACCGUUGGCGUAAUGGCAACGUGUCUCCCUCCUAGGGAGAAGACUGCGGGUUCGAGUGCCGUACGGAACG gave a yeast fitness of no more than 0.5.
In the case of GUACCGGUGGCGUAAUGGUAACGCGUCUGCCUCCUAAGGAGAAGACUGUGGGUUCGAGUCCCGUACGGAACG, the yeast fitness is reported as no more than 0.5.
For GUACCGGUGGCGUUAUGGUAACGCAUCUCCCUCCUAAGGACAAGAUUGCGGGUUCGAGUCACGUACGGAACG, the yeast fitness was 0.519.
Work on GUACCGUUGGCGUAAUGGAAACGCGUCUCCCUCCUAAGGAGAAGACUGCGGGUUCGACUCCCGUACGGAACG yielded a yeast fitness of 0.675.
In the case of GUACCGUUGGCGUAAUGGUAACGCGUCUCCCUCCUAAGGAGAAGACUGCGGGCCCGAGUCCCGUACGGAACG, the yeast fitness is reported as no more than 0.5.
For GUACCGUUGGCGUAAUGGUAACGCGUCUCCCGCCUAAGGAGAAGACUGCGGGUUCAAGUCCCGUACGUUACG, the yeast fitness was no more than 0.5.
For GUCCCGUUGGCGUAAUGGUGACGCGUCUCCCUCCUAAGGAGAAGACUGCGGGUUCGAGCCCCGUACGGCACG, the yeast fitness was 0.79.
Variant GUACCGUUGGCGUAACGGUAACGCGUCUCCCUCCUAAGGAGAAGAUUGCGGGUUCGAGUCCCGUACGGAACG has a yeast fitness of 0.631.
Variant GUACCGUUGGCGUAAUGGUAACGCGUCUCCCACCUAAGGAGAAGACUGCGGGUUCGAGUCCCGUACGGAACG has a yeast fitness of 0.74.
With GUCCCGUUGGCGUUAGGGAAACGCGUCUCCCUCCUAAGGAGGAGACUGCGGGUUCGAGUCGCGUACGGAACG the yeast fitness was no more than 0.5.
In the case of GUCCCGUUGGCGUAAUGGUUACGCGUCUCGCUUCUAAGGAGAAGACUGCGGGUUCGACUCCCGUACGGAACG, the yeast fitness is reported as no more than 0.5.
Variant GUCCCGUUGGCGUCAUGGUAGUGCGUCUCCCUCCUAUGGAGAAGACUGAGGGUUCGAGUGCCGUACGGAACG has a yeast fitness of no more than 0.5.
With GUCCCGUUGGCGUACUGGUAACGCGUCUCCCUCCUAAGGAGAAGACUGCGGGUUCGAGUCCCGUACGGAACG the yeast fitness was 0.695.
GUCCCGUUGGCGUAUCGGUAACGCGUCUCCCUCUUAAGGAGAGGACUGCGGGUUCGAGUCCCGUACGGAACG gave a yeast fitness of no more than 0.5.
With GUACCGUUGGCGUAACGGCAACGCGUCUCCCUCCUAAGGAGAAGAUUGCGGGUUCGAGUCCCGUACGGAACG the yeast fitness was no more than 0.5.
